Measurements published in ChEMBL document CHEMBL1127468, “A marked change of receptor affinity of the 2-methyl-5-(3-hydroxyphenyl)morphans upon attachment of an (E)-8-benzylidene moiety: synthesis and evaluation of a new class of sigma receptor ligands” (J Med Chem, 1994).

Assays:
[1] = molecular target: Mu-type opioid receptor (Rattus norvegicus, UniProt P33535); assay: Inhibition of radioligand [3H]DAMGO binding to rat brain mu receptor
Summary of the method: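 Rat brain membranes labelled with [3H]DAMGO (1-3 nM), incubated 4 h at 25 °C in 50 mM Tris-HCl pH 7.4 with protease inhibitor cocktail. Nonspecific binding defined by 20 μM levallorphan. Displacement by 8-10 test drug concentrations, done twice; drug dilutions in 10 mM Tris-HCl pH 7.4 containing 1 mg/mL BSA.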

[2] = molecular target: Kappa-type opioid receptor (Cavia porcellus, UniProt P41144); assay: Inhibition of radioligand [3H]U-69593 binding to kappa 1 receptor of guinea pig brain
Chain of Kappa-type opioid receptor (P41144 whole entry): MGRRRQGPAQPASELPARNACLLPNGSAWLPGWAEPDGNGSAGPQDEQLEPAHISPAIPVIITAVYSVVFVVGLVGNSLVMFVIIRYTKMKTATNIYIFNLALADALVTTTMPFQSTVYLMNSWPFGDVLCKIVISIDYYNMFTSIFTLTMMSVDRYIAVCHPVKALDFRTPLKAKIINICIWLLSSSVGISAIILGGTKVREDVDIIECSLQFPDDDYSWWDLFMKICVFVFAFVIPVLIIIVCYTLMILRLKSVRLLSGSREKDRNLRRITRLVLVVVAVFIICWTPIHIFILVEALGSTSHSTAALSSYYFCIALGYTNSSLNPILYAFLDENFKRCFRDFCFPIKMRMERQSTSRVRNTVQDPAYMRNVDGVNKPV
Summary of the method: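 Guinea pig brain membranes pretreated with irreversible ligands BIT and FIT to deplete mu and delta sites. Nonspecific binding with 1 μM U69,593. 8-10 drug concentrations, run twice.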

[3] = molecular target: Glutamate NMDA receptor; assay: Inhibition of radioligand [3H]TCP binding to PCP site in rat brain; assay type: tissue-based
[4] = molecular target: Delta-type opioid receptor (Rattus norvegicus, UniProt P33533); assay: Inhibition of radioligand [3H]DADLE binding to rat brain delta receptor
Chain of Delta-type opioid receptor (P33533 whole entry): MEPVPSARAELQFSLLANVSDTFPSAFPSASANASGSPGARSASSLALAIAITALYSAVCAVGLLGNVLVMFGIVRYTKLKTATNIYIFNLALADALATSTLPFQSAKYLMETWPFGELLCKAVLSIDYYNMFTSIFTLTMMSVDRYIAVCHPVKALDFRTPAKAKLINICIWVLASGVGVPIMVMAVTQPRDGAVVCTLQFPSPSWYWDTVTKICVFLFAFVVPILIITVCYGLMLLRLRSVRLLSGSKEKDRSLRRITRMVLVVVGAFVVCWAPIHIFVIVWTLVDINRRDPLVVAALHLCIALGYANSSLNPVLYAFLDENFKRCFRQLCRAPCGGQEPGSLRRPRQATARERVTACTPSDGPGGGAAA
Summary of the method: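 Rat brain membranes; [3H]DADLE 1.7-2.5 nM, 3-4 h at 25 °C in 10 mM Tris-HCl pH 7.4 with 100 mM choline chloride, 3 mM MnCl2, 100 nM DAMGO to block mu sites, and protease inhibitor cocktail. Nonspecific binding with 20 μM levallorphan. 8-10 test drug concentrations, run twice; dilutions in Tris buffer with 1 mg/mL BSA.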

[5] = molecular target: Muscarinic acetylcholine receptor; assay: Inhibition of radioligand [3H]NMS binding to muscarinic receptor of rat brain
[6] = molecular target: Glutamate NMDA receptor; assay: Inhibition of radioligand [3H]TCP binding to rat brain PCP site.
[7] = Ratio of Ki values tested against sigma receptor and Mu receptor
[8] = system: Glutamate NMDA receptor; assay: Inhibition of radioligand [3H]TCP binding to PCP site in rat brain; No inhibition; assay type: tissue-based

Chain of Mu-type opioid receptor (P33535 whole entry): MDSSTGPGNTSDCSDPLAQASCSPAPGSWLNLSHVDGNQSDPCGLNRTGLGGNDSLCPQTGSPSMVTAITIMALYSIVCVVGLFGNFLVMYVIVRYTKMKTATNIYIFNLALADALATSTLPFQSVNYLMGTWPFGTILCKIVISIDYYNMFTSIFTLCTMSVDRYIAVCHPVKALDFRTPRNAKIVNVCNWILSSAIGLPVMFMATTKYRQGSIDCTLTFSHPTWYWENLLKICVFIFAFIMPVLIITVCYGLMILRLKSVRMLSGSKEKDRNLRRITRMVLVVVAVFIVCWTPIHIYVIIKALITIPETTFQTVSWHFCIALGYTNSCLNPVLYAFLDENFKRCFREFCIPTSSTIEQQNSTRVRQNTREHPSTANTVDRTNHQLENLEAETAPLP

Row | SMILES | Ki [1] [nM] | Ki [2] [nM] | Ki [3] [nM] | Ki [4] [nM] | Ki [5] [nM] | Ki [6] [nM] | Ratio [7] | Ki [8]
1 | CN1CC[C@@]2(c3cccc(O)c3)CC(=O)/C(=C/c3ccccc3)[C@@H]1C2 | 392 | 889 | > 100000 | 1990 | 7400 | – | – | –
2 | CN1CC[C@@]2(c3cccc(O)c3)CC(=O)/C(=C/c3ccc(Cl)c(Cl)c3)[C@@H]1C2 | 45.1 | > 500 | > 100000 | > 500 | 50300 | – | – | –
3 | CN1CCC2(c3cccc(O)c3)CC(=O)/C(=C/c3ccc(Cl)c(Cl)c3)C1C2 (stereo not drawn) | 6.1 | > 500 | > 100000 | 240 | – | – | – | –
4 | CN1CCC2(c3cccc(O)c3)CC(=O)CC1C2 (stereo in doubt; 4) | 5.5 | 1010 | – | 320 | 46400 | – | – | –
5 | COc1cccc(C23CCN(C)C(CC(=O)C2)C3)c1 (stereo not drawn) | – | – | – | – | 23300 | > 100000 | – | –
6 | CN1CCC2(c3cccc(O)c3)CC(=O)CC1C2 (stereo in doubt) | 8.7 | 491 | – | 121 | 25300 | > 100000 | – | –
7 | CN1CCC2(c3cccc(O)c3)CC(=O)/C(=C/c3ccccc3)C1C2 (stereo not drawn) | 33.9 | 576 | > 100000 | > 500 | 14400 | – | – | –
8 | CN1CC[C@]2(c3cccc(O)c3)CC(=O)/C(=C/c3ccccc3)[C@H]1C2 | 37.6 | 1090 | ~100000 | 735 | 26000 | – | – | –
9 | COc1cccc(C23CCN(C)C(C2)/C(=C\c2ccccc2)C(=O)C3)c1 (stereo not drawn) | – | – | > 50000 | – | 11600 | – | – | –
10 | C[N+]1(C)CCC2(c3cccc(O)c3)CC(=O)/C(=C/c3ccccc3)C1C2.[I-] (stereo not drawn) | > 700 | > 5000 | – | > 1000 | 14700 | – | < 7.7 | Not Active
11 | CN1CC[C@@]2(c3cccc(O)c3)CC(=O)/C(=C/c3ccc(Cl)c(Cl)c3)[C@H]1C2 | 4.5 | > 500 | > 100000 | 271 | 18600 | – | – | –
